Results from ChEMBL document CHEMBL4513216, “Probing the Open Global Health Chemical Diversity Library for Multistage-Active Starting Points for Next-Generation Antimalarials” (ACS Infect Dis, 2020).

test: Toxicity liver stage against HepG2, at 10uM; format: cell-based; design: test concentration 10 uM, cell line HepG2-A16-CD81EGFP; conditions: human, HepG2-A16-CD81EGFP cells; read-out: INHIBITION
Summary of the method: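 Uninfected HepG2-A16-CD81EGFP cells, 3 × 10^3 per well, 1536-well, plated on prespotted compound at 10 μM final, parasite-free screening media added to match infected plates; puromycin 10 μM positive, DMSO 0.5% negative; run in parallel with 48 h PbLuc assay at 37 °C, 5% CO2; viability by CellTiter-Glo luminescence, normalized to controls.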

| SMILES | cytotoxicity at 10 µM [%] |
| --- | --- |
| O=C(C1CC1)N1C[C@@H](F)[C@@H](OCc2nc3cc(F)ccc3[nH]2)C1 | -6.92 |
| CCN(CC)C1(Cc2cc(-c3ccccn3)on2)COC1 | 1.41 |
| CC[C@H]1CN2CC[C@H]1C[C@@H]2CNC(=O)NC1CCCCC1 | 0.91 |
| CC[C@H]1CN(C(=O)C(C)(C)C)CC[C@H]1CC(=O)O | -0.61 |
| CC(=O)c1cc2ncc(C(=O)NC3CCCC3)cc2[nH]1 | -1.98 |
| C[C@H](NC(=O)N1CCN(c2ccc(Cl)cc2)CC1)C(=O)N1CCSCC1 | -6.3 |
| CCOc1ccc(S(=O)(=O)NCCc2ccc(N(C)C)cc2)cc1C | -6.48 |
| COCCN1C[C@H]2CCN(C(=O)c3cc(C)on3)CC[C@H]2S1(=O)=O | -1.69 |
| O=C(c1ccco1)N1CCC2(CCC(=O)N2Cc2ccncc2)CC1 | 1.29 |
| CN(C)CCOCC1CN(C(=O)c2cccnc2)Cc2ccnn2C1 (stereo not drawn) | 5.57 |
| CCC1=N[C@@]2(CC[C@@H]3CN(C(=O)Nc4ccccc4)C[C@@H]32)C(=O)N1CC | 2.93 |
| Cc1occc1C(=O)N1CC(C(=O)N2CCOCC2)C2(CCOCC2)C1 (stereo not drawn) | 7.37 |
| CCC1=N[C@@]2(CC[C@@H]3CN(S(=O)(=O)CC(C)C)C[C@@H]32)C(=O)N1CC1CC1 | 0.457 |
| Cn1ncc2c1NC(=O)CSC2c1ccccc1Cl (stereo not drawn) | 5.81 |
| COCC1CN(C(=O)C2=CCCCC2)Cc2cnn(CC3CC3)c21 (stereo not drawn) | 3.46 |
| COCC1CC2(CCN(C(=O)c3occc3C)CC2)CO1 (stereo not drawn) | 0.982 |
| Cc1nn(C)c2cn(CC(=O)N3CCc4ccccc4C3)nc12 | 8.41 |
| CSCc1cccc(S(=O)(=O)Nc2cc(C)on2)c1 | 6.27 |
| CCN(Cc1c(C)nn(CC)c1C)S(=O)(=O)c1cn(C)nc1C | 7.36 |
| CNc1cncc(C2CCN(C(=O)c3cnco3)CC2)n1 | -5.68 |
| CC(NC(=O)CCn1c(=O)oc2ccccc21)c1ccccn1 (stereo not drawn) | -3.34 |
| O=C(CCn1c(C(F)(F)F)cc2cccnc21)NC1CCCC1 | -14.3 |

| SMILES | cytotoxicity at 10 µM [%] |
| --- | --- |
| Cc1nc(C)n(CC(=O)N2CCc3ncc(Cl)cc3C2)n1 | -18.8 |
| COc1ccccc1C1=NOC(CC2(C(=O)NCCO)CCOCC2)C1 (stereo not drawn) | -26.2 |
| Cc1nc2ccc(C(=O)N3C[C@@H](O)[C@H](N4CCOCC4)C3)cc2[nH]1 | -5.81 |
| CN(C)Cc1ccnc(C2CN(Cc3c(F)cccc3F)CCO2)n1 (stereo not drawn) | -3.14 |
| Cc1nc(O)c2nnn(C[C@H]3CCCN3C(=O)c3ccc(F)cc3)c2n1 | -4.28 |
| Cn1cc(CN2CCC(c3[nH]ncc3S(C)(=O)=O)C2)cn1 (stereo not drawn) | -4.55 |
| CN1CCCCC12Cc1ccccc1CN(C(=O)C1CCCC1)C2 (stereo not drawn) | 2.88 |
| CCCc1noc(C(C)N2CC(n3cccn3)C2)n1 (stereo not drawn) | 2.13 |
| CCOC1CCCN(C(=O)CCOc2ccc(C)cc2OC)C1 (stereo not drawn) | -9.22 |
| COCCNC(=O)N1CCN(c2cc(F)ccc2F)CC1 | -5.95 |
| COc1ccnc(NC(Cc2ccccc2)C(=O)N(C)C)n1 (stereo not drawn) | 6.39 |
| Cn1ccc(C(=O)N2CCCC(CNS(C)(=O)=O)C2)cc1=O (stereo not drawn) | 0.193 |
| COc1ncccc1CNC(=O)N(Cc1ccccc1F)C1CC1 | 2.99 |
| CCc1cccc(C)c1NC(=O)C1CC(=O)N(Cc2ccccn2)C1 (stereo not drawn) | 1.09 |
| Cc1nn(C(C)C)c(C)c1S(=O)(=O)Nc1cccc(F)c1 | -0.335 |
| CCCS(=O)(=O)N1CCCC1c1cccc(N(C)C)c1 (stereo not drawn) | 1.62 |
| NC(=O)C1CCCN1C1CCN(C(=O)c2cccc3c2OCO3)CC1 (stereo not drawn) | -0.353 |
| c1ccc(N(CCn2cncn2)CC2CC2)cc1 | 3.04 |
| Cc1n[nH]c(C)c1NC(=O)NCc1ccccn1 | 1.85 |
| CCC1COCCN1C(=O)NCc1nccn1CC(C)C (stereo not drawn) | -3.36 |
| N#Cc1ccc(NC2CCN(CC(F)F)CC2)c(F)c1 | -5.3 |
| CCOc1cc(C(=O)NS(C)(=O)=O)cc(-c2ccccc2)c1OC | 12.5 |

| SMILES | cytotoxicity at 10 µM [%] |
| --- | --- |
| CC(C)NC(=O)COc1nc(C(C)(C)C)no1 | -7.48 |
| O=C(NCCCO)Nc1cccc(Cl)c1F | 2.79 |
| CC(C)Cc1cc(C(=O)NCCc2ccc(S(C)(=O)=O)cc2)[nH]n1 | -8.93 |
| O=C1N(Cc2cccc(F)c2)CCC12CCCN(c1ncc(F)cn1)C2 (stereo not drawn) | 0.797 |
| CC[C@@H](C)[C@@H](N)C(=O)Nc1cccc(-c2cnc(N(C)CCO)nc2)c1 | -5.89 |
| c1ccc2c(c1)CN(c1ncnc3sc4c(c13)CCNC4)CCO2 | 5.08 |
| C[C@@H]1CN(c2nc(N)nc3c2CCC3)C[C@]1(C)O | 4.6 |
| CC(C)[C@@H]1CN(C(=O)CCn2ccccc2=O)C[C@H]1NS(C)(=O)=O | 6.2 |
| CCOCc1nc(-c2ccc(F)cc2Cl)n(C2CCN(C)CC2)n1 | 0.0453 |
| CN1CCN([C@H]2CCN(C(=O)c3nn(C)cc3Cl)C[C@H]2CCCO)CC1 | -2.86 |
| CCCc1cc(C(=O)N2CC(c3ccncc3)C2)ccn1 | 2.36 |
| COc1ccc(N2CCN(C(=O)Cn3nc(C)c(C)c3C)C(C)C2)cc1 (stereo not drawn) | -4.33 |
| COCCc1noc(-c2cn(CCc3ccccc3)nn2)n1 | -2.56 |
| CN(C)CC1(O)CCCN(C(=O)CCc2nc3cccnc3n2C)C1 (stereo not drawn) | 0.0448 |
| CSCCC(=O)N1CCC(CCC(=O)NCC2CCCO2)CC1 (stereo not drawn) | 10.7 |
| COCc1cc(N2CCOC(c3ccc(Cl)cc3)C2)ncn1 (stereo not drawn) | 1.92 |
| Cc1cc(N2CCC(N3CCOCC3)C2)n2nc(C)c(C)c2n1 (stereo not drawn) | 3.9 |
| N[C@@H]1c2ccccc2C2(CCN(C(=O)c3cncc(Cl)c3)CC2)[C@H]1O | -2.78 |
| Cc1ccc(CN(C)C(C(=O)O)c2ccc3c(c2)OCO3)o1 (stereo not drawn) | 6.35 |
| C[C@@H]1CN(Cc2cc3ccccc3n2C)CC[C@@]1(O)C1CC1 | -2.07 |
| CCc1nnc(N[C@H](C)c2cccc(OC)c2)o1 | 1.35 |
| CCOCCn1nc(C2CCNCC2)n(Cc2ccccc2)c1=O | 4.08 |

| SMILES | cytotoxicity at 10 µM [%] |
| --- | --- |
| CN(C)CCC1CCCCN1Cc1cnc(-c2ccccn2)nc1 (stereo not drawn) | 3.74 |
| C[C@@H]1CN(CCC(=O)N(C)Cc2ccccc2)C[C@@]1(O)C1CCC1 | -6.95 |
| Cc1cnc(C(=O)N(C)Cc2nc(-c3ccccn3)no2)cn1 | 3.42 |
| Cc1cc(C(=O)N2CCCC(c3nccn3Cc3ccncc3)C2)no1 (stereo not drawn) | 0.471 |
| CSc1nccc(N2CCC(NCc3nc(C)cc(C)n3)CC2)n1 | 3.41 |
| CSCC(=O)N1CCC(c2nccn2Cc2cscn2)CC1 | -6.6 |
| COc1ccc([C@@H]2CN(C(=O)Cc3cccs3)C[C@H]2NC(C)=O)cc1 | -1.16 |
| Cn1ncc(N2CCC(CNC(=O)[C@@H](N)C3CCCCC3)CC2)cc1=O | 12.7 |
| O=C(O)c1cc(-c2ccc3c(c2)OCO3)cc(S(=O)(=O)NC2CC2)c1 | 2.8 |
| CC(C)O[C@H]1CN(Cc2cnc3c(-c4ccccc4)cnn3c2)C[C@@H]1O | 3.45 |
| CCN1CC2(CCN(C(=O)C3CSC(C)(C)C(=O)N3)CC2)CC1=O (stereo not drawn) | 1.72 |
| CSc1ncc(C(=O)N2C[C@@H](NC(C)=O)[C@H](c3ccc(C)cc3)C2)cn1 | -0.645 |
| CCN1CCC2(CCC1=O)CN(c1ccnc(SC)n1)CCN2C (stereo not drawn) | 17.7 |
| CCSCC(C)NCc1nncn1C1CCCCC1 (stereo not drawn) | 15.3 |
| Cc1nn(CC(=O)n2cccn2)c(C)c1I | -11.5 |
| COc1c(C2CCCN2C(=O)c2sc(C)nc2C)c(C)nn1C (stereo not drawn) | 3.62 |
| Cc1ncc(CN2CCN(c3ccc4nncn4n3)C(C)C2)s1 (stereo not drawn) | -9.04 |
| O=C(Cc1cccc(O)c1)NCCCNC(=O)c1cccc(F)c1 | 1.65 |
| Cc1cc(C)n(CC2CN(CC(=O)NC3CCCCC3)CCO2)n1 (stereo not drawn) | -5.17 |
| Cc1nc(C2CCCN(C(=O)c3ccc(OCC4CC4)nc3)C2)no1 (stereo not drawn) | -4.41 |
| CCNC(c1ccc(C(C)C)cc1)c1cccnc1 (stereo not drawn) | -1.66 |
| O=C(c1cnc(C2CC2)s1)N1CCCC1Cn1cccn1 (stereo not drawn) | -5.09 |

| SMILES | cytotoxicity at 10 µM [%] |
| --- | --- |
| Cc1nc(C)n(C2CCCN(C(=O)c3cn4c(C)cccc4n3)C2)n1 (stereo not drawn) | -7.72 |
| Cn1ncc(NCc2cc(F)cc(F)c2)c(Cl)c1=O | 6.69 |
| O=C(CNCCn1cccn1)NCC1(c2ccccc2)CC1 | 3.15 |
| Cn1ncc2c1CCCC2NCc1ccc(Cl)s1 (stereo not drawn) | 7.6 |
| CC(O)CN(CC(=O)NC(=O)NCC(F)(F)F)c1ccccc1 (stereo not drawn) | 1.15 |
| Cc1nnc(N2CCC(CS(N)(=O)=O)CC2)c(C#N)c1C | 2.12 |
| Cn1nccc1C(=O)N1CCC2(CC1)COC(COc1ccccn1)C2 (stereo not drawn) | -7.18 |
| Cc1cccc(Cn2c3c(ccc2=O)CCN(Cc2ccoc2)CC3)n1 | -11.5 |
| COc1cccc(CN2CCCC3(CCN(C(=O)N4CCCC4)C3)C2)c1 (stereo not drawn) | -4.34 |
| Cn1cc(N2C(=O)CC[C@@H]3[C@H]2CCN3CC2CCOCC2)cn1 | 7.86 |
| Cn1cc(CN2CCCC23CCN(Cc2nccn2C)CC3)cn1 | -5.64 |
| CNC(=O)[C@@H]1CCO[C@@H]2CCN(CCc3ccccc3)C[C@H]21 | 2.55 |
| Cc1nn(C)c(C)c1S(=O)(=O)N1C[C@@H]2C[C@@H](C)O[C@@H]2C1 | 0.788 |
| O=C(c1ccco1)N1CCOCC2(CCN(C3CCOCC3)C2)C1 (stereo not drawn) | 3.07 |
| CC(C)N(C)Cc1cnc2n1CCN(CCc1ccccc1)C2 | -4.58 |
| c1cc2nc(C3CCN(CC4CC4)CC3)nn2cc1N1CCCC1 | -8.13 |
| c1cncc(C[C@H]2[C@H](N3CCOCC3)CCN2Cc2nccs2)c1 | 8.82 |
| Cn1cc(CN2C[C@H]3CCC[C@@]3(COCC3CC3)C2)cn1 | -97.8 |
| N#Cc1cccc(CN2C[C@@H]3CN(c4ncccn4)C[C@@H]3C2)c1 | 8.04 |
| CNC(=O)[C@H]1C[C@H]2CN(Cc3ccc(OC)cc3)C[C@@H]1O2 | 3.02 |
